The results in this text go back to ChEMBL document CHEMBL4017529, “Rational Design of Selective Adenine-Based Scaffolds for Inactivation of Bacterial Histidine Kinases” (J Med Chem, 2017).

Assay [1] is described as follows: Selectivity ratio of IC50 for human full length C-terminal His-tagged Hsp90 alpha expressed in Escherichia coli to IC50 for Thermotoga maritima His-tagged HK853 expressed in Escherichia coli BL21(DE3)pLysS Rosetta.
For assay [2], the system named is Thermotoga maritima. The experiment in a line: Induction of Thermotoga maritima His-tagged HK853 expressed in Escherichia coli BL21(DE3)pLysS Rosetta aggregation at 100 uM after 30 mins by PAGE analysis. An outline of the steps:
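Samples were run on 7.5% native-PAGE and silver stained. Aggregation was scored as loss of the dimeric HK853 band. NH125 served as positive aggregation control.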

The subject of assay [3] is Thermotoga maritima. The experiment in a line: Binding affinity to Thermotoga maritima His-tagged HK853 D411A mutant expressed in Escherichia coli BL21(DE3)pLysS Rosetta assessed as change in melting temperature at 1 mM by SYPRO orange dye based differential scanning fluorimetric analysis.
Assay [4] deals with Thermotoga maritima. The experiment in a line: Binding affinity to wild type Thermotoga maritima His-tagged HK853 expressed in Escherichia coli BL21(DE3)pLysS Rosetta assessed as change in melting temperature at 1 mM by SYPRO orange dye based differential scanning fluorimetric analysis. An outline of the steps:
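Wild-type HK853 at 2–5 µM final in reaction buffer, with SYPRO orange at 5x final. Compound was added at 1 mM final from a 25 mM DMSO stock; the control got DMSO alone. Reactions were 25 µL, made up on ice. Melt ran 20–95 °C at 1 °C min⁻¹ with HEX-filter fluorescence. Tm came from the melt curves, and ΔTm was taken against the control.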

Assay [5] deals with T1, Heat shock protein HSP 90-alpha (Homo sapiens, UniProt P07900). Kind of assay: Inhibition of full length human C-terminal His-tagged Hsp90 alpha expressed in Escherichia coli at […] by fluorescence polarization assay relative to control. For orientation: Fluorescence polarisation rises when a labelled molecule tumbles more slowly, as on binding a larger partner.
Assay [6] can be described thus: Inhibition of BODIPY-FL-ATPgammaS binding to Thermotoga maritima His-tagged HK853 expressed in Escherichia coli BL21(DE3)pLysS Rosetta preincubated for 30 mins followed by 1 hr incubation by SDS-PAGE in-gel fluorescence assay.
The subject of assay [7] is Thermotoga maritima. Kind of assay: Inhibition of ATPgammaS-BODIPY binding to Thermotoga maritima His-tagged HK853 expressed in Escherichia coli BL21(DE3)pLysS Rosetta at […] preincubated for 30 mins prior to ATPgammaS-BODIPY addition measured after 1 hr by […] SDS-PAGE analysis.
Assay [8] deals with Thermotoga maritima. The experiment in a line: Induction of Thermotoga maritima His-tagged HK853 aggregation expressed in Escherichia coli BL21(DE3)pLysS Rosetta at >= […] after 30 mins by PAGE analysis.
The subject of assay [9] is Thermotoga maritima. Kind of assay: Induction of Thermotoga maritima His-tagged HK853 expressed in Escherichia coli BL21(DE3)pLysS Rosetta aggregation at […] after 30 mins by PAGE analysis.
Assay [10] addresses T1, Heat shock protein HSP 90-alpha. Kind of assay: Inhibition of full length human C-terminal His-tagged Hsp90 alpha expressed in Escherichia coli by fluorescence polarization assay.

Molecules are shown by their SMILES. Active and inactive are the calls of the source. The rule behind the calls is not given here.

Turning to `CC1CC(Nc2ncnc3[nH]cnc23)CC(C)(C)C1` (centres undefined), the Ratio IC50 in assay [1] lay within 10 to 2000.

For `Clc1ccccc1CSc1ncnc2[nH]cnc12`, in the assay with Thermotoga maritima [2], the outcome was Active.

Regarding `CCCN(CCC)c1[nH]cnc2ncnc1-2`, the results for the ΔTm in the assay on Thermotoga maritima [3] and in the assay with Thermotoga maritima [4] were less than 2 °C and 10 °C, respectively. Besides, the Ratio IC50 in [1] lay in the range of 10 to 2000. The inhibition in [5] was more than 45%.

`Nc1ncnc2c1ncn2[C@@H]1O[C@H](COP(=O)(O)OP(=O)(O)OP(=O)(O)O)[C@@H](O)[C@H]1O` [ADENOSINE TRIPHOSPHATE] registered an IC50 in [6] of 27 µM.

Consider `Brc1cccc(CSc2ncnc3[nH]cnc23)c1`, for which the outcome with Thermotoga maritima [2] was Active.

With `FC(F)(F)c1cccnc1N1CCN(c2[nH]cnc3ncnc2-3)CC1`, the result in the assay with Thermotoga maritima [2] was Active.

In [5], `c1ccc(CCNc2ncnc3[nH]cnc23)cc1` displayed an inhibition of more than 45%.

Consider `COc1ccc(OC)c(NC(=O)CSc2ncnc3[nH]cnc23)c1`, for which the result with Thermotoga maritima [2] was Active.

For `COc1ccccc1N1CCN(c2[nH]cnc3ncnc2-3)CC1`, the result with Thermotoga maritima [2] was Active.

Turning to `Clc1c(CSc2ncnc3[nH]cnc23)ccc2c1OCO2`, in the assay with Thermotoga maritima [2], the outcome was Active.

In assay [5], `Nc1nc(Cl)nc2c1ncn2[C@@H]1O[C@H](CO)[C@@H](O)[C@H]1O` registered an inhibition of more than 45%.

On to `NS(=O)(=O)c1ccc(CCNc2ncnc3[nH]cnc23)cc1`, for which the outcome in the assay with Thermotoga maritima [2] was Active.

As to `c1ccc(N2CCN(c3ncnc4[nH]cnc34)CC2)nc1`, the outcome in the assay with Thermotoga maritima [2] was Active.

On to `Brc1ccc(CSc2[nH]cnc3ncnc2-3)cc1`, for which the result in the assay on Thermotoga maritima [2] was Active.

For the molecule `CC[C@@H](Nc1ncnc2nc[nH]c12)c1nc2cccc(F)c2c(=O)n1-c1ccccc1`, the inhibition result in the assay on Thermotoga maritima [7] is “inactive”.

Regarding `c1ccc(Nc2ncnc3[nH]cnc23)cc1`, in the assay on Thermotoga maritima [8], the result was inactive.

As to `Nc1ncnc2c1ncn2CCN1CCOCC1`, the result in the assay with Thermotoga maritima [2] was Active.

As for `Clc1ccc(CSc2[nH]cnc3ncnc2-3)cc1`, the result in the assay on Thermotoga maritima [2] was Active.

As to `Nc1ncnc2c1ncn2[C@@H]1O[C@H](COP(=O)(O)O)[C@@H](O)[C@H]1O` [ADENOSINE PHOSPHATE], in assay [6], the IC50 was 1030 µM.

On to `c1ccc(CSc2ncnc3[nH]cnc23)cc1`, for which, in the assay on Thermotoga maritima [2], the result was Active.

As to `C=CCSc1ncnc2[nH]cnc12`, the result in the assay on Thermotoga maritima [2] was Active.

Turning to `Nc1ncnc2c1ncn2[C@@H]1O[C@H](COP(=O)(O)OP(=O)(O)O)[C@@H](O)[C@H]1O` [ADENOSINE DIPHOSPHATE], the results for the ΔTm in the assay on Thermotoga maritima [3] and in the assay on Thermotoga maritima [4] were less than 2 °C and 10 °C, respectively. In addition, in assay [6], the IC50 came to 2.4 µM.

As to `CC1CCN(c2ncnc3[nH]cnc23)CC1`, in the assay with Thermotoga maritima [2], the result was Active.

Consider `Cn1cnc2c(N)nc(Cl)nc21`, for which, in the assay with Thermotoga maritima [9], the result was inactive. The IC50 in assay [10] is more than 1250 µM. The Ratio IC50 in assay [1] was 10 to 2000. The molecule also registered an inhibition in [5] of more than 45%.

Regarding `Cc1ccccc1OCn1cnc2c(N)ncnc21`, in the assay on Thermotoga maritima [2], the result was Active.

Turning to `C=CC(=O)N1CCC[C@H](n2nc(-c3ccc(Oc4ccccc4)cc3)c3c(N)ncnc32)C1`, the inhibition result with Thermotoga maritima [7] was “inactive”.

A word on the ΔTm: it is the shift of the melting midpoint relative to a reference. The inhibition is how much of the control response was suppressed. The IC50 is the concentration at which inhibition is half-maximal.
